Source: ChEMBL document CHEMBL4513216, “Probing the Open Global Health Chemical Diversity Library for Multistage-Active Starting Points for Next-Generation Antimalarials” (ACS Infect Dis, 2020)

Experiment: Toxicity liver stage against HepG2, at 10uM
Format: cell-based
Set-up: test concentration 10 uM, cell line HepG2-A16-CD81EGFP
Settings: human, HepG2-A16-CD81EGFP cells; read-out: INHIBITION
Method in brief: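 Uninfected HepG2-A16-CD81EGFP cells, 3 × 10^3 per well, 1536-well, plated on prespotted compound at 10 μM final, parasite-free screening media added to match infected plates; puromycin 10 μM positive, DMSO 0.5% negative; run in parallel with 48 h PbLuc assay at 37 °C, 5% CO2; viability by CellTiter-Glo luminescence, normalized to controls.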

Row | SMILES | cytotoxicity at 10 µM
1 | CNC(=O)[C@@H]1C[C@H]2CN(Cc3ccco3)C[C@H]2N1C | 7.76%
2 | O=C(c1cc(COc2ccc3c(c2)OCO3)[nH]n1)N1CCCC(O)C1 (stereo unspecified) | -8.07%
3 | Cc1cc(N(C)C)nc(N2CCn3c(C)nnc3C2)n1 | -5.14%
4 | CC(C)c1noc(C(C)N2CCN(Cc3nnc(C4CC4)o3)CC2)n1 (stereo unspecified) | -11.9%
5 | CCOC(=O)C1CSCCN1C(=O)c1ccc(-n2nc(C)cc2C)cc1 (stereo unspecified) | -4.92%
6 | Cc1cnn(CC2CCCN2C(=O)c2ccc3[nH]c(=O)[nH]c3c2)c1 (stereo unspecified) | -3.98%
7 | Cc1[nH]ccc1C(=O)N1CCC2(CC1)c1nc[nH]c1CCN2S(C)(=O)=O | 6.63%
8 | COCC(=O)NCCC(=O)N1CCN(S(=O)(=O)c2ccc(Br)cc2)CC1 | -38.2%
9 | CC(C)CCNc1nc(C(=O)NC2CC2)cs1 | 0.461%
10 | CCNS(=O)(=O)c1ccc2c(c1)c(=O)n(CC)c(=O)n2CC | 10.4%
11 | C/C(=C\c1ccccc1)CN1CCCC(c2nnc3n2CCNCC3)C1 (stereo unspecified) | 6.97%
12 | CCN1CC(C(=O)N2CCN(c3cnn(C)c(=O)c3)CC2)CCC1=O (stereo unspecified) | 0.508%
13 | Cn1cc(CN2CCCC3(CCCN3S(C)(=O)=O)C2)cn1 (stereo unspecified) | 2.08%
14 | COc1ccc(NC(=O)c2nc3ccccc3n(C)c2=O)c(OC)c1 | 0.37%
15 | Cc1ccc(C)c2c(O)cc(CN3CCC(=O)NCC3C)nc12 (stereo unspecified) | 2.11%
16 | O=C(Nc1ccccc1)c1ccc(NCc2ccccc2CO)nn1 | 4.34%
17 | CS(=O)(=O)Cc1nc(CN2CCCc3sccc3C2)cs1 | 7.28%
18 | O=C(c1n[nH]c2ccccc12)N1CCCC1c1noc(C2CC2)n1 (stereo unspecified) | -10.8%
19 | Cc1cc(C(=O)N2CCNC(=O)C2)c(C)n1Cc1ccccn1 | -2.33%
20 | NCC(CO)Cc1cccc(OC(F)(F)F)c1 (stereo unspecified) | 3.2%
21 | c1ccc(CN2CCC3(CC2)CC(Nc2nccs2)CO3)nc1 (stereo unspecified) | -78.2%
22 | CS(=O)(=O)NC[C@H]1OC[C@@H]2CCN(C(=O)c3cccnc3)C[C@@H]21 | 5.31%
23 | CCn1ncnc1C(C)NC(=O)C1CCN(Cc2ccco2)CC1 (stereo unspecified) | -133%

Row | SMILES | cytotoxicity at 10 µM
24 | O=C(NCC(Cc1cccc(F)c1)N1CCCC1=O)c1ccccc1 (stereo unspecified) | -12.2%
25 | O=C1CCC2(CCNCC2)CN1CCCOc1cccnc1 | -13.2%
26 | CN(C)Cc1cncc2c1CCN(Cc1ccoc1)C2 | -103%
27 | O=S(=O)(Cc1cccc2cccnc12)NC(CO)c1ccco1 (stereo unspecified) | 4.22%
28 | O=C(CC1CC1)N1CC[C@H]2OCC[C@@]2(COc2ncccc2F)C1 | -134%
29 | COCC(=O)N1CCO[C@]2(CCC[C@H]2COC)C1 | -97.5%
30 | O=C(c1ccc(-n2cccn2)nc1)N1CCCC(n2cccn2)C1 (stereo unspecified) | -4.75%
31 | COc1c(NS(=O)(=O)c2cc(C)ccc2C)c(C)nn1C | 0.259%
32 | O=S(=O)(NCCN1CC=CC1)c1cncc(Cl)c1 | -2.42%
33 | Cn1ccnc1CN1CCO[C@H]2C(CNC(=O)c3ccco3)CC[C@@H]21 (stereo partly specified) | 3.62%
34 | Clc1ccccc1C1(c2ccnc(CC3CC3)n2)CCNCC1 | -10.3%
35 | c1ccc(CO[C@@H]2C[C@H]3CN(c4ncccn4)CCN3C2)nc1 | -7.49%
36 | O=C(c1ncn2c1CNS(=O)(=O)c1ccccc1-2)N1CCOCC1 | 8.28%
37 | Cc1nn(C)c2nc(N(C)CC3CCN(CC(C)C)C3)sc12 (stereo unspecified) | -8.13%
38 | COc1ccccc1N1CCN(C(=O)Cn2nc(C)c(C)c2C)C(C)C1 (stereo unspecified) | 2.96%
39 | Cn1cccc1CN1CCC2(CCCN(C(=O)c3cnccn3)C2)C1 (stereo unspecified) | -6.36%
40 | CNC(=O)CN1CCN(C(=O)c2ccn(C)c(=O)c2)CC1 | -16%
41 | CC(=O)N1CCCN(C(=O)NC(C)Cn2ccnc2)CC1 (stereo unspecified) | 4.52%
42 | COCCN(C)CCN1CC2(CCN(C3CCOC3)CC2)OC1=O (stereo unspecified) | 4.63%
43 | O=C(c1ccc[nH]1)N1CCC2(CCCN2Cc2cccnc2)CC1 | 6.89%
44 | Cn1cc(CN2CCc3nc4ccccc4c(=O)n3CC2)cn1 | -1.57%
45 | Cc1nn(Cc2ccc(F)cc2)c2[nH]nc(N)c12 | 1.11%
46 | CN(C)c1cc2c(nn1)CCN(C(=O)Cc1ccc3c(c1)CCO3)C2 | 5.71%

Row | SMILES | cytotoxicity at 10 µM
47 | CN(Cc1ccco1)C(=O)CN1CCCCC1Cn1cccn1 (stereo unspecified) | 2.91%
48 | O=C1[C@H]2CN(Cc3ccc(F)cc3)C[C@H]2CN1c1ccsc1 | -87.8%
49 | CC(=O)Nc1nc(C(=O)NCCOc2ccc(C)cc2)cs1 | 5.35%
50 | COCCN1C(=O)CCC12CCC(NCc1cccc(C)n1)CC2 (stereo unspecified) | 9.4%
51 | CC(C)c1ccccc1OCCNC(=O)N1CCC(CC(N)=O)CC1 | 3.2%
52 | Cc1cncc(C2CCCN2CC(N)=O)n1 (stereo unspecified) | -5.3%
53 | Cc1n[nH]c(C)c1CCN(C)C(=O)c1ccc(CCC(C)(C)O)cc1 | 6.15%
54 | CC(C)Oc1ncccc1CNC(=O)N1CCCC1c1ccsc1 (stereo unspecified) | -8.25%
55 | CNC(=O)c1nc(CN2CCOC(C(F)(F)F)C2)no1 (stereo unspecified) | -2.08%
56 | CC(=O)N1CCN(C(=O)NCCCc2cn[nH]c2C)CC1 | 12.1%
57 | COCC1Cn2nnc(-c3cnn(C)c3)c2CN1Cc1ccsc1 (stereo unspecified) | 2.11%
58 | COc1ccc2c(c1)OCC(Cc1ccc(CN)cn1)C2 (stereo unspecified) | -1.84%
59 | N#CCC(=O)NCc1nnc2n1CCN(Cc1nccs1)C2 | -149%
60 | CC=C(C)C(=O)NS(=O)(=O)c1ccc(C(F)(F)F)cc1 | 3.12%
61 | CC(O)(CN1CCC(O)CC1)c1cccc(C(F)(F)F)c1 (stereo unspecified) | -0.0552%
62 | CCCc1n[nH]c(C2CN(CCCOc3ccccc3)CCO2)n1 (stereo unspecified) | -0.409%
63 | COc1cccc2c1OCC(C(=O)NCCc1nnc(C)s1)C2 (stereo unspecified) | -42.1%
64 | COc1cnc(N2CCCN(c3ccc(F)cc3)CC2)nc1 | -10.6%
65 | Cc1cnc(CNC(=O)NCCOc2ncccc2Cl)s1 | 8.35%
66 | Cc1sc(C(=O)O)cc1S(=O)(=O)Nc1c(F)cccc1-n1cccn1 | -1.37%
67 | COCC1CN(C(=O)c2cccs2)Cc2nccn2C1 (stereo unspecified) | -104%
68 | CC(C)CCN(C)Cc1nc2c(cnn2C)c(=O)[nH]1 | -11.2%
69 | Cc1nonc1C(=O)N1CCc2c(ncn2CCc2ccccc2)C1 | -0.207%

Row | SMILES | cytotoxicity at 10 µM
70 | COCC1CN(Cc2ccccn2)Cc2nn(C)cc21 (stereo unspecified) | -87.5%
71 | Cc1nc(N2CCN(C(=O)C3CCCC3)CC2)c2c(n1)c(C)nn2C | 6.97%
72 | COc1ccc(N2CCC(NCc3csc(C(C)C)n3)CC2)cc1 | -15.9%
73 | O=C(O)C[C@@H]1CCN(C(=O)C2CCCC2)C[C@@H]1CCN1CCCCC1 | -6.51%
74 | O=S(=O)(c1cnccc1N1CCN(CCO)CC1)N1CCCCC1 | 15.7%
75 | Cc1nc(C)c(CCNC(Cc2ccncc2)C(F)(F)F)s1 (stereo unspecified) | -4.96%
76 | CC(C)(C)OC(=O)N1CC(=O)N(CCc2ccccc2)CC(O)C1 (stereo unspecified) | -12.9%
77 | COc1ccc(C(C)Nc2ncc(C(N)=O)cc2Cl)c(OC)c1 (stereo unspecified) | 19.1%
78 | CC1(NC(=O)CNC(=O)C(C)(C)C)CCc2ccccc2C1 (stereo unspecified) | -3.67%
79 | Cn1cccc1C(=O)NC[C@H]1C[C@@H]2CN(C(=O)c3ccco3)C[C@@H]2O1 | -105%
80 | CCc1nc(Cn2c(=O)c3c(C(F)(F)F)cc(C)nc3n2C)no1 | 2.58%
81 | O=C(Cc1ccccc1)NCc1ncc(-c2ccccc2C(=O)O)cn1 | -1.89%
82 | Cc1ccc(-c2cn(C3CCN(C(=O)[C@H]4CCCO4)CC3)nn2)cc1 | -8.93%
83 | CCC(CNS(C)(=O)=O)Oc1ccccc1F (stereo unspecified) | -6%
84 | Cc1oc(-c2ccccc2)nc1C(=O)NC1=NCCS1 | 1.85%
85 | COc1ccc2[nH]cc(C(=O)CNc3nc(C)cs3)c2c1 | 6.04%
86 | CS(=O)(=O)N1CCC(Cc2cnc(Br)cn2)C1 (stereo unspecified) | 14.5%
87 | c1ccc(-c2nnc3ccc(N4CCC5(CCOC5)C4)nn23)cc1 (stereo unspecified) | 7.12%
88 | COc1ncnc(N)c1CNCCc1ccccc1 | -3.15%
89 | O=C(NCC1CCC1)c1ccc(-n2ccnc2)nn1 | 2.18%
90 | CCOc1ccc(NC(=O)Nc2cc(N3CCCCC3)ncn2)cc1 | 2.21%
91 | O=C1CC(c2ccsc2)c2cnn(C3CCCC3)c2N1 (stereo unspecified) | -0.524%
92 | CCN(Cc1nc(Cc2ccccc2)no1)C1CC1 | 6.26%

Row | SMILES | cytotoxicity at 10 µM
93 | Cc1noc2ncc(S(=O)(=O)Nc3cc(CC(C)(C)C)[nH]n3)cc12 | 5.55%
94 | CCn1c(C)nnc1SCCNc1nc(C)nc2ncccc12 | 0.194%
95 | CCn1nc(C)cc1C(=O)NCc1nc(C)no1 | 0.304%
96 | Cc1ccc(CSc2nc(N)cc(NCCC(N)=O)n2)cc1 | 0.375%
97 | Cc1ccc(NC(=O)[C@H]2C[C@H](C(=O)O)CN(CC(C)C)C2)cn1 | 9.9%
98 | CCOCCN1Cc2cnn(C)c2C(COCC)C1 (stereo unspecified) | -62.6%
99 | Cc1cc(-c2ccc(=O)n(CCNC(=O)C3CCC3)n2)c(C)o1 | -2.32%
100 | Cc1nc(CN(C)C2CCN(CC3CCOCC3)C2)no1 (stereo unspecified) | -4.68%
101 | Cn1cc(C(=O)N2CCN(Cc3ccccn3)CC2)ccc1=O | 6.85%
102 | O=C(NCCc1cccnc1)Nc1cc(C(F)(F)F)c[nH]c1=O | -12.2%
103 | NCC1CN(c2nc(-c3cccnc3)nc3c2CCNCC3)CCO1 (stereo unspecified) | -17.6%
104 | CCN(C)C(=O)c1coc(COc2ccccc2)n1 | 3.36%
105 | CC(C)N(Cc1cccnc1)C(=O)CNc1ccc(C#N)cc1 | 1.44%
106 | O=C(NC1CC1)c1cc(NC(=O)N2CCOCC2)ccc1Cl | -4.15%
107 | COCCN(Cc1ccc(F)cc1Cl)C(=O)c1cc[n+]([O-])cc1 | 4.75%
108 | Cc1nc(C2CCCN2C(=O)CN(C)Cc2ccccc2)no1 (stereo unspecified) | -0.803%
109 | Cc1noc(NC(=O)c2ccccc2)n1 | -0.269%
110 | CC(C)CS(=O)(=O)N1C[C@@H]2C[C@H](C(=O)N3CCN(C)CC3)[C@H](C1)O2 | 0.508%
111 | Cc1cccc(CN2CC[C@@H]3[C@@H]2CCN3Cc2cccs2)n1 | -117%
